# Reference: ChEMBL document CHEMBL4052823, “Extra Sugar on Vancomycin: New Analogues for Combating Multidrug-Resistant Staphylococcus aureus and Vancomycin-Resistant Enterococci” (J Med Chem, 2018)
# Calls of active or inactive are those of the source. No cut-off for these calls is given here.
# What was measured:
# [1] = test system: Enterococcus faecium; assay: Antibacterial activity against glycopeptide-resistant Enterococcus faecium Efm-HS-06188 vanA after 24 hrs by broth microdilution method; format: functional; conditions: Efm-HS-06188, 24 h
# Procedure, shortened: (§1)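 Broth microdilution in cation-adjusted Mueller-Hinton II broth. DMSO stocks were diluted in broth and twofold serially from 128 to 0.0625 μg/mL or lower. Each well was inoculated with ~10^5 CFU of exponential-phase bacteria and incubated at 37 °C for 24 h. MIC was the lowest concentration giving complete growth inhibition, read per CLSI. Growth controls contained broth plus DMSO.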
# [2] = test system: Staphylococcus aureus; assay: Potency index, ratio of telavancin MIC90 to test compound MIC90 for vancomycin/methicillin-susceptible Staphylococcus aureus Newman […]; format: functional
# [3] = test system: Staphylococcus aureus; assay: Antibacterial activity against healthcare-associated methicillin-resistant/vancomycin-intermediate Staphylococcus aureus Mu50 after 24 hrs by broth microdilution method; format: functional; conditions: Mu50, 24 h; procedure, shortened: as §1
# [4] = test system: Enterococcus faecium; assay: Antibacterial activity against glycopeptide-resistant Enterococcus faecium Efm-HS-0847 vanM after 24 hrs by broth microdilution method; format: functional; conditions: Efm-HS-0847, 24 h; procedure, shortened: as §1
# [5] = test system: Staphylococcus aureus; assay: Antibacterial activity against methicillin-resistant Staphylococcus aureus USA300 LAC infected in BALB/c mouse assessed as increase in mouse survival rate at 7 mg/kg, ip administered as single dose after 10 days relative to control; format: functional, organism-based
# Procedure, shortened: (§2)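 Female BALB/c mice, 6−8 weeks old, were anesthetized with pentobarbital and infected retro-orbitally with ~2.35 × 10^8 CFU of exponential-phase USA300 LAC, 15 per group. A single 7 mg/kg ip dose was given 1 h after infection. Deaths were recorded daily to build survival curves.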
# [6] = AUClast in CD1 mouse at 5 mg/kg, iv; format: ADME, organism-based; set-up: dose 5 mg/kg, route intravenous, time 0 - last; conditions: in vivo
# Procedure, shortened: (§3)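 Fasted male CD-1 mice (18−22 g), 5 mg/kg single dose into the tail vein, 6 per group. Blood sampled at 0.25, 0.75, 2, 4, 8 and 24 h and analysed by UPLC-MS/MS. T1/2, AUClast, AUCINF_obs, CL_obs, MRTINF_obs and VSS_obs were calculated for each animal from its time−concentration curve.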
# [7] = test system: Enterococcus faecium; assay: Antibacterial activity against glycopeptide-resistant Enterococcus faecium Efm-HS-08257 vanM after 24 hrs by broth microdilution method; format: functional; conditions: Efm-HS-08257, 24 h; procedure, shortened: as §1
# [8] = Clearance in CD1 mouse at 5 mg/kg, iv; format: ADME, organism-based; conditions: in vivo; procedure, shortened: as §3
# [9] = Volume of distribution at steady state in CD1 mouse at 5 mg/kg, iv; format: ADME, organism-based; conditions: in vivo, read-out: Vdss
# Procedure, shortened: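 Fasted male CD-1 mice (18−22 g), 5 mg/kg single dose into the tail vein, 6 per group. T1/2, AUClast, AUCINF_obs, CL_obs, MRTINF_obs and VSS_obs were calculated for each animal from its time−concentration curve.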
# [10] = test system: Enterococcus faecium; assay: Antibacterial activity against glycopeptide-resistant Enterococcus faecium Efm-HS-0649 vanA after 24 hrs by broth microdilution method; format: functional; conditions: Efm-HS-0649, 24 h; procedure, shortened: as §1
# [11] = test system: Enterococcus faecium; assay: Antibacterial activity against glycopeptide-resistant Enterococcus faecium Efm-HS-vb01 vanB after 24 hrs by broth microdilution method; format: functional; conditions: Efm-HS-vb01, 24 h; procedure, shortened: as §1
# [12] = AUC (infinity) in CD1 mouse at 5 mg/kg, iv; format: ADME, organism-based; set-up: dose 5 mg/kg, route intravenous, time infinity; conditions: in vivo; procedure, shortened: as §3
# [13] = test system: Staphylococcus aureus; assay: Antibacterial activity against vancomycin/methicillin-susceptible Staphylococcus aureus Newman […] after 24 hrs by broth microdilution method; format: functional
# Procedure, shortened: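 Broth microdilution in cation-adjusted Mueller-Hinton II broth. […] Each well received ~10^5 CFU of exponential-phase bacteria and was incubated at 37 °C for 24 h. MIC was taken as the lowest concentration giving complete growth inhibition, interpreted per CLSI.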
# [14] = test system: Blood; assay: Drug uptake in CD1 mouse blood at 5 mg/kg, iv; format: ADME, organism-based; conditions: in vivo; procedure, shortened: as §3
# [15] = Half life in CD1 mouse at 5 mg/kg, iv; format: ADME, organism-based; conditions: in vivo; procedure, shortened: as §3
# [16] = MRT (infinity) in CD1 mouse at 5 mg/kg, iv; format: ADME, organism-based; conditions: in vivo; procedure, shortened: as §3
# [17] = test system: Enterococcus faecium; assay: Potency index, ratio of telavancin MIC90 to test compound MIC90 for glycopeptide-resistant Enterococcus faecium Efm-HS-vb01 vanB; format: functional
# [18] = test system: Enterococcus faecium; assay: Potency index, ratio of oritavancin MIC90 to test compound MIC90 for glycopeptide-resistant Enterococcus faecium Efm-HS-vb01 vanB; format: functional
# [19] = Binding affinity to Ac2Lys-dAla-dAla at 2 mM by 1H-13C HSQC NMR method
# Procedure, shortened: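 Constant-time [13C,1H]-HSQC at 600 MHz. The compound (2 mM in D2O, pH 3.1, 25 °C) was recorded alone, then again after adding Ac2Lys-dAla-dAla to a final 10 mM under the same conditions. Spectra were overlaid.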
# [20] = test system: L02; assay: Cytotoxicity against human HL7702 cells assessed as decrease in cell viability at 10 to 100 uM after 72 hrs by CCK8 assay; format: cell-based; conditions: l02, 72 h
# Procedure, shortened: (§4)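 HK-2 and HL-7702 cells were seeded at ~5000 cells/well, incubated overnight, then exposed to compound at final 10, 50 and 100 μM for 72 h. CCK-8 was added for 1.5 h at 37 °C and OD450 read. Viability was OD treated / OD untreated × 100, with triplicates.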
# [21] = test system: HK-2; assay: Cytotoxicity against human HK2 cells assessed as decrease in cell viability at 10 to 100 uM after 72 hrs by CCK8 assay; format: cell-based; conditions: hk-2, 72 h; procedure, shortened: as §4
# [22] = test system: Staphylococcus aureus; assay: Antibacterial activity against healthcare-associated methicillin-resistant/vancomycin-intermediate Staphylococcus aureus Mu50 infected in BALB/c mouse assessed as decrease in liver CFU levels at 7 mg/kg, ip administered twice in 24 hrs interval measured after 5 days; format: functional, organism-based
# Procedure, shortened: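 Female BALB/c mice, 6−8 weeks old, were anesthetized with pentobarbital and infected retro-orbitally with ~3.8 × 10^8 CFU of exponential-phase Mu50, 12 per group. Treatment started 1 h post-infection: 7 mg/kg ip in sterile water, two doses 24 h apart. At day 5 mice were euthanized and liver homogenates plated on TSA for CFU counts. Groups were compared by two-tailed Mann−Whitney test.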
# [23] = test system: Staphylococcus aureus; assay: Antibacterial activity against methicillin-resistant Staphylococcus aureus USA300 LAC infected in BALB/c mouse assessed as mouse survival rate at 7 mg/kg, ip administered as single dose measured after 10 days relative to control; format: functional; conditions: 240 h; procedure, shortened: as §2
structure (smiles),measurement,setting,value
CN[C@H](CC(C)C)C(=O)N[C@H]1C(=O)N[C@@H](CC(N)=O)C(=O)N[C@H]2C(=O)N[C@H]3C(=O)N[C@H](C(=O)N[C@H](C(=O)O)c4cc(O)c(CNCCCNC(=O)[C@H](O)[C@@H](O)[C@H](O)[C@H](O)CO)c(O)c4-c4cc3ccc4O)[C@H](O)c3ccc(c(Cl)c3)Oc3cc2cc(c3O[C@@H]2O[C@H](CO)[C@@H](O)[C@H](O)[C@H]2O[C@H]2C[C@](C)(NCc3ccc(-c4ccc(C(F)(F)F)cc4)cc3)[C@H](O)[C@H](C)O2)Oc2ccc(cc2Cl)[C@H]1O,MIC,[1],1 µg/mL
same,Ratio,[2],8 - 16
same,MIC90,[3],0.25 µg/mL
same,MIC,[4],8 µg/mL
same,Activity,[5],Active
same,AUC(0-t),[6],10700 ng·h/mL
same,MIC,[7],4 µg/mL
same,clearance,[8],6.4 mL/min/kg
same,Vd,[9],1.83 L/kg
same,MIC,[10],2 µg/mL
same,MIC,[11],0.5 µg/mL
same,AUC(0-inf),[12],13400 ng·h/mL
same,MIC90,[13],0.06 µg/mL
same,Drug uptake,[14],> 1 µg/mL
same,half-life,[15],3.72 h
same,MRT inf,[16],4.79 h
CN[C@H](CC(C)C)C(=O)N[C@H]1C(=O)N[C@@H](CC(N)=O)C(=O)N[C@H]2C(=O)N[C@H]3C(=O)N[C@H](C(=O)N[C@H](C(=O)O)c4cc(O)c(CN[C@H]5C(O)O[C@H](CO)[C@H](O)[C@@H]5O)c(O)c4-c4cc3ccc4O)[C@H](O)c3ccc(c(Cl)c3)Oc3cc2cc(c3O[C@@H]2O[C@H](CO)[C@@H](O)[C@H](O)[C@H]2O[C@H]2C[C@](C)(NCc3ccc(-c4ccc(C(F)(F)F)cc4)cc3)[C@H](O)[C@H](C)O2)Oc2ccc(cc2Cl)[C@H]1O (stereo partly specified),MIC,[1],1 µg/mL
same,Ratio,[2],8 - 16
same,MIC90,[3],0.12 µg/mL
same,MIC,[4],4 µg/mL
same,Activity,[5],Active
same,Ratio,[17],16
same,AUC(0-t),[6],20100 ng·h/mL
same,MIC,[7],2 µg/mL
same,clearance,[8],3.45 mL/min/kg
same,Vd,[9],0.9 L/kg
same,MIC,[10],1 µg/mL
same,MIC,[11],≤ 0.06 µg/mL
same,AUC(0-inf),[12],24300 ng·h/mL
same,MIC90,[13],0.015 µg/mL
same,Drug uptake,[14],> 1 µg/mL
same,Ratio,[18],4
same,half-life,[15],3.45 h
same,MRT inf,[16],4.41 h
CN[C@H](CC(C)C)C(=O)N[C@H]1C(=O)N[C@@H](CC(N)=O)C(=O)N[C@H]2C(=O)N[C@H]3C(=O)N[C@H](C(=O)N[C@H](C(=O)O)c4cc(O)c(CNCCO[C@@H]5O[C@H](CO)[C@H](O)[C@H](O)[C@H]5O)c(O)c4-c4cc3ccc4O)[C@H](O)c3ccc(c(Cl)c3)Oc3cc2cc(c3O[C@@H]2O[C@H](CO)[C@@H](O)[C@H](O)[C@H]2O[C@H]2C[C@](C)(NCc3ccc(-c4ccc(C(F)(F)F)cc4)cc3)[C@H](O)[C@H](C)O2)Oc2ccc(cc2Cl)[C@H]1O,MIC,[1],1 µg/mL
same,Activity,[19],Active
same,Ratio,[2],8 - 16
same,MIC90,[3],0.25 µg/mL
same,MIC,[4],8 µg/mL
same,Ratio,[17],16
same,AUC(0-t),[6],16600 ng·h/mL
same,MIC,[7],2 µg/mL
same,Activity,[20],Non-Toxic
same,clearance,[8],4.42 mL/min/kg
same,Vd,[9],1.08 L/kg
same,MIC,[10],2 µg/mL
same,MIC,[11],≤ 0.06 µg/mL
same,Activity,[21],Non-Toxic
same,Activity,[22],Active
same,AUC(0-inf),[12],20000 ng·h/mL
same,MIC90,[13],0.03 µg/mL
same,Drug uptake,[14],> 1 µg/mL
same,Ratio,[18],4
same,survival at 7 mg/kg,[23],86.7%
same,half-life,[15],2.94 h
same,MRT inf,[16],4.21 h
